Common to all, as to format: cell-based
Data set [1] in a line: Modulatory activity at P-gp in human K562/DOX cells assessed as increase in nuclear concentration of pirarubicin by spectrofluorometric assay. As to conditions: K562/Adr, read-out: I50.
Data set [2] deals with K562. Nature of the data set: Intrinsic cytotoxicity against human K562 cells at 0.1 to 3 uM after 72 hrs by MTT assay. As to conditions: k562, 72 h. The gist of the method:
(§1)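 K562 parental and P-gp-overexpressing K562/DOX cells, exponential phase (3 × 10⁵ cells/mL), seeded at 3000 cells/well. Test compounds alone at 0.1, 1.0 or 3.0 µM, without doxorubicin. Incubated 37 °C, 5% CO₂, 72 h. MTT added, further 3 h incubation, formazan crystals inspected microscopically.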
For orientation: Formazan colour is commonly taken as a measure of viable cells.

For data set [3], the system named is K562. As to the kind of experiment: Intrinsic cytotoxicity against doxorubicin-resistant human K562 cells at 3 uM after 72 hrs by MTT assay. As to conditions: k562, 72 h. The gist of the method: as §1
Data set [4] addresses ATP-dependent translocase ABCB1 (Homo sapiens, UniProt P08183). As to the kind of experiment: Modulatory activity at P-gp in doxorubicin-resistant human K562 cells assessed as MDR-reversing activity by measuring doxorubicin-induced cell mortality after 72 hrs by MTT assay relative to untreated control. As to conditions: k562, 72 h. In a few lines:
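K562/DOX (P-gp-overexpressing, doxorubicin-resistant) cells in exponential growth were seeded at 3000 cells/well. Doxorubicin was given alone or with modulator at 0.1, 1.0 or 3.0 µM, and incubated 72 h at 37 °C in 5% CO2. Viability was read by MTT with a further 3 h incubation. Reversal fold is the doxorubicin IC50 without modulator divided by the IC50 with modulator. Values are the mean of ≥3 determinations, each with quadruplicate cultures.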

One may read the mortality as the share of the test organisms that died.

ATP-dependent translocase ABCB1, sequence (P08183 whole entry): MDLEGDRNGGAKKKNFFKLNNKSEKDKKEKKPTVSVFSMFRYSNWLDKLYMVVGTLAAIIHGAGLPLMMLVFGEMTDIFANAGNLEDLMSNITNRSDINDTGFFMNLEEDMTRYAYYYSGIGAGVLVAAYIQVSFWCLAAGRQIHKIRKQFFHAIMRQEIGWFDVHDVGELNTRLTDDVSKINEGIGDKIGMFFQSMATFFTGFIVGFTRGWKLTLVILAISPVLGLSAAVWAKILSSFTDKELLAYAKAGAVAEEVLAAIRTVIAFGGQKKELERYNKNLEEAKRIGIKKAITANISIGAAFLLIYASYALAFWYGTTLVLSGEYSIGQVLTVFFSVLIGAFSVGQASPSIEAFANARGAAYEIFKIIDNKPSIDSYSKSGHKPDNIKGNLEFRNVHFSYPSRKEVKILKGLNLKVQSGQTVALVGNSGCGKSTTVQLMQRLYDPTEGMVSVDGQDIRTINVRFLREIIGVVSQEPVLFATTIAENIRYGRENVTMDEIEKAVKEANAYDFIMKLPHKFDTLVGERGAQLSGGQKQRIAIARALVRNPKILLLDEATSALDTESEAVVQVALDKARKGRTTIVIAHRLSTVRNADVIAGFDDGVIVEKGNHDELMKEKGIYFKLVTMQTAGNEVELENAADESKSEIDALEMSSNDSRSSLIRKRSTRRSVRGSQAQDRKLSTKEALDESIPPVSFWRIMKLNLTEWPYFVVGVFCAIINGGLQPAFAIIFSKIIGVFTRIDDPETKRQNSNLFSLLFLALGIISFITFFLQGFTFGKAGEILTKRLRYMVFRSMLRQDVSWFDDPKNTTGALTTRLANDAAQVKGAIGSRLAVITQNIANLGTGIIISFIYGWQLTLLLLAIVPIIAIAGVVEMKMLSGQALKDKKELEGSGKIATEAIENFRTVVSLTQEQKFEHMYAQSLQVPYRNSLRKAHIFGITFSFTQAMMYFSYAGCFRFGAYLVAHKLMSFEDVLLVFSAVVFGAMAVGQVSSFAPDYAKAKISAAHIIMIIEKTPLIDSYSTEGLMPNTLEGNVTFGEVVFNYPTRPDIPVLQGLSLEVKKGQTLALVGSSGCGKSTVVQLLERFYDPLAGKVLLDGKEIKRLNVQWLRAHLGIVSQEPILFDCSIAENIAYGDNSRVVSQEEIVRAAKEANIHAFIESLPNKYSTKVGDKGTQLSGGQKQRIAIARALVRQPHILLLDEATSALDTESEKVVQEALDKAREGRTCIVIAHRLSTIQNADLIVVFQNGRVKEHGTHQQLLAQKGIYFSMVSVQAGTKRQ

Regarding `C=C[C@@H]1CN2CC[C@H]1C[C@H]2[C@H](OCC(=O)OCCCCCN(C)CCCCCOC(=O)/C=C/c1cc(OC)c(OC)c(OC)c1)c1ccnc2ccc(OC)cc12`, in data set [1], the IC50 came to 3.43 µM.
Still for that read-out and setting: the result for `C=C[C@@H]1CN2CC[C@H]1C[C@H]2[C@H](OCC(=O)OCCCN(C)CCCOC(=O)/C=C/c1cc(OC)c(OC)c(OC)c1)c1ccnc2ccc(OC)cc12` reads 5.06 µM.
Turning to `C=C[C@@H]1CN2CC[C@H]1C[C@H]2[C@@H](OCC(=O)OCCCN(C)CCCOC(=O)/C=C/c1cc(OC)c(OC)c(OC)c1)c1ccnc2ccc(OC)cc12`, the IC50 in data set [1] came to 4.79 µM.
On the same count and under the same terms, the result for `COc1ccc2nccc(C(=O)OCCCN(C)CCCOC(=O)/C=C/c3cc(OC)c(OC)c(OC)c3)c2c1` reads 0.88 µM.
Turning to `COc1cc(/C=C/C(=O)OCCCN(C)CCCOC(=O)C2c3ccccc3-c3ccccc32)cc(OC)c1OC`, the IC50 in data set [1] came to 0.5 µM.
The same measure, in the same setting: the result for `COc1cc(C#CC(=O)OCCCN(C)CCCOC(=O)c2cc(OC)c(OC)c(OC)c2)cc(OC)c1OC` reads 1 µM.
On the same count and under the same terms, with `COc1cc(C#CC(=O)OCCCN(C)CCCOC(=O)c2c3ccccc3cc3ccccc23)cc(OC)c1OC` the figure was 0.7 µM; with `C=C[C@@H]1CN2CC[C@H]1C[C@H]2[C@@H](OCC(=O)OCCCCCN(C)CCCCCOC(=O)/C=C/c1cc(OC)c(OC)c(OC)c1)c1ccnc2ccc(OC)cc12`, 2.65 µM.
For the compound `COc1ccc2nccc(C(=O)OCCCCCN(C)CCCCCOC(=O)/C=C/c3cc(OC)c(OC)c(OC)c3)c2c1`, the IC50 in data set [1] is 0.75 µM.
As to `COc1cc(C#CC(=O)OCCCCCN(C)CCCCCOC(=O)c2cc(OC)c(OC)c(OC)c2)cc(OC)c1OC`, in data set [1], the IC50 was 0.29 µM.
Still for that read-out and setting: with `COc1cc(C#CC(=O)OCCCCCN(C)CCCCCOC(=O)c2c3ccccc3cc3ccccc23)cc(OC)c1OC` the figure was 0.34 µM; with `COc1cc(/C=C/C(=O)OCCCN(C)CCCCCOC(=O)c2cc(OC)c(OC)c(OC)c2)cc(OC)c1OC`, 0.27 µM; with `COc1cc(/C=C/C(=O)OCCCCCN(C)CCCOC(=O)c2cc(OC)c(OC)c(OC)c2)cc(OC)c1OC`, 0.12 µM.
In the case of `COc1cc(/C=C/C(=O)OCCCCN(C)CCCCOC(=O)c2cc(OC)c(OC)c(OC)c2)cc(OC)c1OC`, in data set [1], the IC50 stood at 1.53 µM.
For `COc1cc(/C=C/C(=O)OCCCN(C)CCCCCOC(=O)c2c3ccccc3cc3ccccc23)cc(OC)c1OC`, the results for the Activity result in the data set on K562 [2] and with K562 [3] were “Non-toxic” and “<= 20%”, respectively. Moreover, in data set [1], the IC50 turned out to be 0.04 µM.
In the case of `COc1cc(/C=C/C(=O)OCCCCCN(C)CCCOC(=O)c2c3ccccc3cc3ccccc23)cc(OC)c1OC`, the Activity result with K562 [2] is “Non-toxic”; in the data set on K562 [3] it was “<= 20%”. The mortality in data set [4] is given as 100%. The IC50 in data set [1] stood at 0.04 µM.
For `COc1cc(/C=C/C(=O)OCCCCN(C)CCCCOC(=O)c2c3ccccc3cc3ccccc23)cc(OC)c1OC`, the Activity result in the data set with K562 [2] was “Non-toxic”; in the data set with K562 [3], “<= 20%”. Also, the mortality in data set [4] stood at 100%. For the same compound, the IC50 in data set [1] is 0.07 µM.
Take `COc1cc(C#CC(=O)OCCCN(C)CCCCCOC(=O)c2cc(OC)c(OC)c(OC)c2)cc(OC)c1OC`: in data set [1], the IC50 came out at 0.26 µM.
Regarding `COc1cc(C#CC(=O)OCCCCCN(C)CCCOC(=O)c2cc(OC)c(OC)c(OC)c2)cc(OC)c1OC`, in data set [1], the IC50 came out at 0.31 µM.
In the case of `COc1cc(C#CC(=O)OCCCCN(C)CCCCOC(=O)c2cc(OC)c(OC)c(OC)c2)cc(OC)c1OC`, in data set [1], the IC50 amounted to 1.03 µM.
On to `COc1cc(C#CC(=O)OCCCN(C)CCCCCOC(=O)c2c3ccccc3cc3ccccc23)cc(OC)c1OC`, for which the IC50 in data set [1] amounted to 0.11 µM.
For the compound `COc1cc(C#CC(=O)OCCCCCN(C)CCCOC(=O)c2c3ccccc3cc3ccccc23)cc(OC)c1OC`, in data set [1], the IC50 was found to be 0.1 µM.
With `COc1cc(C#CC(=O)OCCCCN(C)CCCCOC(=O)c2c3ccccc3cc3ccccc23)cc(OC)c1OC`, in data set [1], the IC50 was 0.1 µM.
As for `COc1cc(/C=C/C(=O)OCCCCCN(C)CCCOC(=O)C2c3ccccc3-c3ccccc32)cc(OC)c1OC`, the IC50 in data set [1] amounted to 0.19 µM.
On the same count and under the same terms, with `COc1cc(/C=C/C(=O)OCCCN(C)CCCCCOC(=O)C2c3ccccc3-c3ccccc32)cc(OC)c1OC` the figure was 0.35 µM; with `COc1cc(/C=C/C(=O)OCCCCN(C)CCCCOC(=O)C2c3ccccc3-c3ccccc32)cc(OC)c1OC`, 0.11 µM.

(Values after ChEMBL document CHEMBL3351386, “Multidrug resistance (MDR) reversers: High activity and efficacy in a series of asymmetrical N,N-bis(alkanol)amine aryl esters” (Eur J Med Chem, 2014).)
